# Data: PubChem BioAssay AID573 (SRMLSC, 2007)
# The whole screen tested about 65,000 compounds, of which about 1,400 (2.2%) were called active. The sample holds actives, similar compounds and a random draw of the others, so the mix is not that of the screen.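 Rule for the calls: active = growth inhibition at or above a cutoff equal to the mean over every tested compound plus 3 SD (cut at about 60% in these data); inactive = the rest.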
# Experiment: E. coli ΔtolC antibacterial growth inhibition – strain BW25113 ΔtolC::kan, 384-well, primary screen (AID 573);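 note: growth measured after 20 h incubation at 37 °C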
# Conditions: E. coli BW25113 tolC mutant growth, OD615; active compounds read high; screened at 10 µM (by protocol)
# Summary of the method: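 Assay system: tolC-deleted E. coli BW25113. Medium: kanamycin-containing LB broth (50 µg/mL). Dosing: 10 µM final, single dose. Timing: bacterial growth with compound for 20 h at 37 °C. Detection: A615 absorbance measurement. Read-out basis: growth inhibition in percent.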
row,SMILES,growth inhibition
1,CC(C)CCNC(=O)CCNS(=O)(=O)c1ccc(Cl)cc1,7.04% (inactive)
2,Cc1ccc(SCCN2C(=O)NC(C)(C)C2=O)cc1,13.1% (inactive)
3,COc1cccc(NC(=O)C2CCCN2C(=O)OCc2ccccc2)c1 (stereo not drawn),-9.18% (inactive)
4,CCCC(C(=O)N1CCOCC1)N1C(=O)C2C3C=CC(C3)C2C1=O (stereo not drawn),-13.1% (inactive)
5,CCN1CCCC1CNc1ncnc2c1[nH]c1ccc(F)cc12 (stereo not drawn),3.38% (inactive)
6,C=CCn1c(SCC(=O)Nc2nc3ccccc3s2)nnc1-c1ccccc1O,87.9% (active)
7,Cc1cc(Nc2ccccc2)n(C(=O)c2ccc(N)cc2)n1,25.2% (inactive)
8,C=C(C)COc1ccc(-c2n[nH]c(C)c2-c2ccccc2)c(O)c1,95.4% (active)
9,COc1cccc(N(C(=O)c2ccn[nH]2)C2(C(=O)Nc3c(C)cccc3C)CCCCC2)c1,30.5% (inactive)
10,COC(=O)NC1(C(F)(F)F)NC(=O)N(C2CCCCC2)C1=O (stereo not drawn),-5.17% (inactive)
11,COc1ccc(CCN(C)CCN2C(=O)c3ccccc3C2=O)cc1OC,-13.3% (inactive)
12,CC(C)c1ccc(N2CC(C(=O)Nc3nccs3)CC2=O)cc1 (stereo not drawn),9.63% (inactive)
13,C=CCSc1nc2c(c(=O)[nH]1)C(C(C)C)C(C#N)=C(N)O2 (stereo not drawn),0.15% (inactive)
14,CCN(CC(=O)NC(C)C)C(=O)CCNC(=O)c1ccc(Cl)cc1,-4.01% (inactive)
15,Cc1ccc(C)c(S(=O)(=O)N2CC(=O)Nc3ccccc32)c1,17.8% (inactive)
16,CCOC(=O)c1c(-n2cnnn2)sc(C)c1C,1.46% (inactive)
17,CCOc1ccc(CC(=O)Nc2ccc(S(=O)(=O)Nc3cc(C)on3)cc2)cc1OCC,4.16% (inactive)
18,CC1CCCCN1S(=O)(=O)c1ccc(C(=O)Nc2nnc(-c3cccs3)o2)cc1 (stereo not drawn),99.1% (active)
19,CCOc1cc(C)c(Cl)cc1S(=O)(=O)n1nnc2ccccc21,63.4% (active)
20,Cc1ccc(Cn2c(C)nc3c(c2=O)c2nc4ccccc4nc2n3Cc2ccco2)cc1,29.2% (inactive)
21,Nc1cc(=O)nc(SCc2ccccc2)n1Cc1ccco1,7.07% (inactive)
22,CCn1cc(C(=O)NCc2ccc3c(c2)OCO3)c2cc(OC)c(OC)cc2c1=O,-12.7% (inactive)
23,COc1ccc(CC(=O)Nc2ccc(-c3nnc(-c4ccccc4)o3)cc2)cc1,-6.58% (inactive)
24,COc1ccccc1N1CCN(C(=O)c2cc(-c3ccc(Cl)c(Cl)c3)on2)CC1,-3.17% (inactive)

row,SMILES,growth inhibition
1,NC(=O)C1CC=CCC1C(=O)OCC(Cl)=C(Cl)Cl (stereo not drawn),3.92% (inactive)
2,CCN1CCN(C(=O)CN(C)S(=O)(=O)c2ccc(OC)cc2)CC1,8.07% (inactive)
3,Cc1ccc(C2(c3ccc(C)cc3)NC(=O)N(Cc3c(C)noc3C)C2=O)cc1,94.9% (active)
4,CC1=CC(C)(C)N(C(=O)CSc2nccn2C)c2cc(C)ccc21,5.87% (inactive)
5,Cc1cc(NC(=O)CCC2COc3ccccc3O2)no1 (stereo not drawn),0.5% (inactive)
6,CCCCc1nc2c(=O)[nH]c3ccccc3c2o1,-2.92% (inactive)
7,CC(C)C(=O)N1CCN(c2nc(-c3ccccc3)c3c(c2C#N)CC(C)(C)OC3)CC1,4.78% (inactive)
8,N#Cc1nc(COc2ccc(-c3ccccc3)cc2)oc1NCc1cccnc1,88.7% (active)
9,COc1ccc(N2C(=O)CC(N3CCC(C(N)=O)CC3)C2=O)cc1 (stereo not drawn),-10.9% (inactive)
10,CCS(=O)(=O)n1nc(-c2ccc(OC)cc2)nc1SC,2.8% (inactive)
11,CCOc1ccccc1NC(=O)CCN1CCN(S(=O)(=O)c2ccc(OC)cc2)CC1,-7.02% (inactive)
12,CCCCCCn1c(CN2CCCCC2)nc2c1c(=O)n(C)c(=O)n2C,-3.32% (inactive)
13,COc1ccc(-c2cc(C(F)(F)F)nc(SCCC(=O)NCc3ccco3)n2)cc1,-9.96% (inactive)
14,c1ccc(CSc2nnc(-c3ccco3)n2Cc2ccccc2)cc1,100% (active)
15,CC1CCCN(Cc2nc3c(c(=O)n(C)c(=O)n3C)n2CC(=O)c2ccccc2)C1 (stereo not drawn),13.4% (inactive)
16,CCOC(=O)C1CCN(C(=O)c2oc3ccc(S(=O)(=O)N4CCCCCC4)cc3c2C)CC1,77.3% (active)
17,CCN(CC)S(=O)(=O)c1cccc(C(=O)Nc2ccccc2)c1,38.8% (inactive)
18,CCOC(=O)C1CCc2nc3ccccc3c(=O)n21 (stereo not drawn),-18.7% (inactive)
19,C=CCn1c(N)c(S(=O)(=O)c2cccs2)c2nc3ccccc3nc21,26.6% (inactive)
20,O=c1oc2c(CN3CCCCC3)c(O)ccc2c2c1CCCCC2,2.35% (inactive)
21,CC(C)Cc1cc(C(=O)NCCc2ccccc2)no1,9.12% (inactive)
22,CCOC(=O)c1cc2cc(-c3c(C(=O)OCC)oc4cc(O)cc(O)c4c3=O)ccc2o1,87.4% (active)
23,CNC(=O)c1c(NC(=O)c2ccc(S(=O)(=O)N3CCOCC3)cc2)sc2c1CCC2,10.9% (inactive)
24,O=C(CC1Oc2ccccc2NC1=O)NCCCN1CCN(Cc2ccccc2)CC1 (stereo not drawn),-13.8% (inactive)

row,SMILES,growth inhibition
1,CC(C(=O)N1CCOCC1)N1c2cccc3cccc(c23)S1(=O)=O (stereo not drawn),-2.26% (inactive)
2,Cn1c(=O)c2c(nc(Br)n2CCSc2nc3ccccc3o2)n(C)c1=O,4.61% (inactive)
3,Cc1cc(C)c(C#N)c(SCc2ccccc2C(=O)O)n1,8.75% (inactive)
4,Cc1cc(C)c(C#N)c(SCc2ccc3c(c2)OCO3)n1,62.3% (active)
5,C1=C(N2CCOCC2)/C(=C/c2nc3ccccc3[nH]2)CC1,-16.7% (inactive)
6,O/N=C1\CC2(Cc3nonc31)OCCO2,-23.4% (inactive)
7,COc1cccc(NC(=O)Nc2nnc(N3CCCCC3C)s2)c1 (stereo not drawn),61.5% (active)
8,Cc1ccc(OCC(=O)Nc2ccc(-c3nnc(-c4ccco4)o3)cc2)cc1,-19.2% (inactive)
9,CC(C)C(=O)N1c2ccccc2NC2=C(C(=O)CCC2)C1c1ccc(N(C)C)cc1 (stereo not drawn),-4.93% (inactive)
10,COc1ccc2c(c1)CCc1c(C(=O)N3CCCC3)noc1-2,-0.81% (inactive)
11,COc1ccc2c(c1)OC(O)(C(F)(F)C(F)F)CC2=O (stereo not drawn),100% (active)
12,O=C(Nc1ccccc1)N(Cc1cccnc1)Cc1ccco1,-11.4% (inactive)
13,COc1ccccc1NC(=O)c1ccc(C)s1,14.1% (inactive)
14,Cc1nc2c(c(=O)n1Cc1ccco1)c1nc3ccccc3nc1n2Cc1ccccc1,14.7% (inactive)
15,CCc1nnc(NC(=O)C2CCCN2S(=O)(=O)c2ccccc2)s1 (stereo not drawn),3.73% (inactive)
16,CCCc1cc(=O)n2[nH]c(SCc3ccccc3)nc2n1,11.2% (inactive)
17,CCCSc1nc2c(c(=O)[nH]c(=O)n2C)n1CCc1ccccc1,5.24% (inactive)
18,CC1(N2CCOCC2)CC2(O)C(=[N+]1[O-])CCc1nonc12 (stereo not drawn),-7.92% (inactive)
19,CCOC(=O)c1ccc(NC(=O)CS(=O)(=O)c2cn(CC)c3ccccc23)cc1,12.6% (inactive)
20,Oc1c(C(c2ccccn2)N2CCOCC2)ccc2cccnc12 (stereo not drawn),29.8% (inactive)
21,CC(C)OCCCNc1ncnc2c1[nH]c1ccc(F)cc12,96.2% (active)
22,COc1ccc(C(C(O)C(=O)c2c[nH]c3ccccc23)N2CCN(c3ccccc3)CC2)cc1 (stereo not drawn),72.1% (active)
23,Cc1nc2c(-c3ccccc3)c(C)[nH]n2c(=O)c1Cl,98% (active)
24,CCS(=O)(=O)n1nc(-c2ccccc2)nc1SCc1ccccc1,62.5% (active)

row,SMILES,growth inhibition
1,CCOC(=O)N1CCN(C(=O)C2CCN(c3ncnc4c3sc3cccc(F)c34)CC2)CC1,32.2% (inactive)
2,CCCCN(C)C(=O)C1CCN(Cc2ccccn2)CC1,-9.54% (inactive)
3,COCC(C)n1c(SCc2ccc(C(=O)OC)o2)nc2ccccc2c1=O (stereo not drawn),33.1% (inactive)
4,Cc1nnc(SCC(=O)NCCOc2ccc(Cl)cc2)n1-c1ccccc1,-1.57% (inactive)
5,COc1ccc(C2N=C(N)N=C(N)N2c2ccccc2)cc1OC (stereo not drawn),4.96% (inactive)
6,CCc1nnc(NS(=O)(=O)c2ccc(NS(=O)(=O)c3ccccc3)cc2)s1,19% (inactive)
7,CCCC(=O)NC(C)C(c1cccs1)N1CCN(c2ccccc2)CC1 (stereo not drawn),1.14% (inactive)
8,Cc1cc(=O)[nH]c(=S)[nH]1,-13.2% (inactive)
9,CCCOC(=O)c1cc2ccccc2oc1=O,-13.8% (inactive)
10,O=C(CSc1nnc(-c2ccco2)n1Cc1ccccc1)NC(=O)NCc1ccco1,12.2% (inactive)
11,COc1cccc(N(CC(=O)NC2CCCC2)C(=O)Cn2nnc(-c3ccc(C)cc3)n2)c1,-7.48% (inactive)
12,CCOC(=O)c1c(C)[nH]c(C)c1C(=O)CSc1nc(N)cc(N)n1,-1.68% (inactive)
13,Clc1cccc(-c2nc3nc4ccccc4nc3n2Cc2ccco2)c1,68% (active)
14,COc1ccc2c(c1)CCc1c(C(=O)N3CCc4ccccc4C3)noc1-2,77.6% (active)
15,Cc1ccc(S(=O)(=O)N2CC(=O)Nc3ccccc32)cc1C,-6.32% (inactive)
16,Cc1cc(C)nc(N2CCN(c3ncnc4c3oc3ccccc34)CC2)n1,-15.7% (inactive)
17,CCCCc1nc2ccccc2c(=O)n1NC(=O)c1c(O)c2cccc3c2n(c1=O)CC3,34.2% (inactive)
18,Cc1nonc1NC(=O)c1ccccc1Br,-1.19% (inactive)
19,COc1ccc(OC)c(S(=O)(=O)N(C)CC(=O)N2CCN(c3ccccc3)CC2)c1,8.54% (inactive)
20,C=CCn1c(N)c(C(=O)OCC(C)C)c2nc3ccccc3nc21,30.8% (inactive)
21,CCn1c(SCC(=O)Nc2nc3ccc(OC)cc3s2)nnc1-c1ccoc1C,27.9% (inactive)
